The record followed here is PubChem BioAssay.

The source made the active and inactive calls.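 Rule for the calls, unless noted: active = NADPH fluorescence slope more negative than the mean of all samples by about 3 SD, 99.7% confidence; inactive = the rest.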

A short description of assay [1]: inhibitors of TNFa-induced NFkB p65 translocation, primary screen, imaging, HUVEC, MLSMR starter and 10KST1 sets (AID 438;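 active = inhibition above 20% together with a positive visual image hit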;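 note: compound added about 3h40 before a 20 min TNFalpha stimulation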;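 for inhibition: signal is the nuclear over cytoplasmic p65 intensity ratio per well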). To be noted: HUVEC TNFa-induced p65 nuclear translocation; cell count: measured here: nuclei count (cytotoxicity indicator), at 2.08 µM; inhibition: at 2 µM, stronger effect = higher value, 0% TNFa-plus-vehicle, 100% no-TNFa wells.
Assay [2] is described as follows: inhibitors of mutant huntingtin aggregation, primary screen, imaging, exon1htt(103Q)mCFP cells, high-content imaging (AID 483;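 active = visual image review flags a hit and inhibition of aggregation exceeds 20%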;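 note: compound exposure lasted 3 days before fixation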;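 for nuclei count: percent of the per-plate median nuclei count of sample wells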). To be noted: exon1htt(103Q)mCFP cell line, aggregate imaging, at 2 µM; inhibition of aggregation: stronger effect = higher value; nuclei count: measured here: cell count, toxicity.
Assay [3] is described as follows: inhibitors of E-selectin induction by TNFa, primary screen, imaging, HUVEC, immunofluorescence, MLSMR starter and 10KST1 sets (AID 487;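 active = visually confirmed hit in the image check and inhibition above 20%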;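 for inhibition: signal is fraction of cell area covered by stained E-selectin grains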;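 for nuclei count: 100% = median nuclei count of all wells on the same plate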). To be noted: HUVEC TNFalpha-induced E-selectin immunofluorescence imaging, at 2 µM; inhibition: stronger effect = higher value; nuclei count: measured here: cell number, toxicity.
For assay [4], the target named is Voltage-gated potassium channel subunit beta-2 (Rattus norvegicus) (UniProt P62483). As to the kind of experiment: KvBeta enzyme negative modulators, primary screen, biochemical, NADPH fluorescence (AID 622;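 active = fluorescence slope higher than the sample average by over 3 SD, cut at about -0.22 in these data, passing the limit was not always enough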;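 note: slope of raw intensity against log time taken from 70 to 1610 s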). The following applies: recombinant KvBeta, 4-cyanobenzaldehyde reduction, at 10 µM, stronger effect = higher value.
Assay [5] has the same target. As to the kind of experiment: KvBeta positive modulators, primary screen, biochemical, NADPH fluorescence (AID 623).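 Note: fluorescence intensity change per second fitted from 20 to 320 s.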 To be noted: Recombinant KvBeta, NADPH fluorescence decrease slope, 10 min; at 10 µM; stronger effect = lower value.
Assay [6] concerns the target Muscarinic acetylcholine receptor M4 (Homo sapiens) (UniProt P08173). As to the kind of experiment: compounds altering M4/GIRK thallium flux, either direction, primary screen, M4 allosteric agonist project, cell-based, HEK293 M4/GIRK, BTC-AM (AID 625;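 active = fluorescence slope after compound addition differing from the mean of all tested samples at 99.7% confidence, mostly higher but some lower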;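 note: thallium influx through GIRK channels coupled to M4 in HEK293 cells with BTC-AM dye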). The following applies: at 10 µM, actives lie on both sides. The method in brief: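 Material – HEK293 cells with M4 receptor and GIRK channels · Buffer or medium – pH 7.3 thallium assay buffer · Doses – one dose, 10 µM final · Timing – cells overnight at 37 °C, BTC-AM loading 1 h, reads 2 min total · Measured by – kinetic fluorescence with BTC-AM dye · Controls – carbachol and DMSO controls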

The nature of assay [7]: inhibitors of Sendai virus-induced IRF3 signaling, primary screen, TLR/RLR signaling modifier project, cell-based, Sendai virus stimulus, luciferase, 10K MLSCN set (AID 602276;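 active = inhibition at or above 50% at 10 µM; inactive = inhibition below 50%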;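 note: firefly luciferase from ISG56 promoter only with Renilla not read in this screen; 0% = Sendai virus plus DMSO and 100% = medium plus DMSO without virus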). The following applies: HEK293 RL24 IRF3 luciferase reporter, at 10 µM, stronger effect = higher value. Background: A reporter such as luciferase makes a cellular process visible.
A short description of assay [8]: inhibitors of poly I:C-induced TLR3 signaling, primary screen, cell-based, poly I:C stimulus, luciferase, 10K MLSCN set (AID 602277;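 active = inhibition of the reporter signal at or above 50%; inactive = inhibition below 50%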). The following applies: HEK293-TLR3 RL24 IRF3 luciferase reporter, at 10 µM, stronger effect = higher value.

Sequence of Muscarinic acetylcholine receptor M4 (Homo sapiens) (P08173 whole entry, looked up): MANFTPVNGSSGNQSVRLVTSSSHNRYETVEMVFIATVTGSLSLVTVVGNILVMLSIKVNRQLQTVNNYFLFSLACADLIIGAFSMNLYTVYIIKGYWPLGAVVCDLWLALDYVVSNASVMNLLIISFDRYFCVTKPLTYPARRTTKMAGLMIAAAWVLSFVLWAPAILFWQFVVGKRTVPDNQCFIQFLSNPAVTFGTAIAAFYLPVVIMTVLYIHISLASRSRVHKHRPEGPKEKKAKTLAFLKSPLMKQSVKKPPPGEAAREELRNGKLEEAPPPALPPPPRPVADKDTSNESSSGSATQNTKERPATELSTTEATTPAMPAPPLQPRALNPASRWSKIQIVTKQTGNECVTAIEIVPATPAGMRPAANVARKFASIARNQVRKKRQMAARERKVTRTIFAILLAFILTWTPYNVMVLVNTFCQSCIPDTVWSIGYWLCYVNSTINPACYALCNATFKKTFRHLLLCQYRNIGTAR
Sequence of Voltage-gated potassium channel subunit beta-2 (Rattus norvegicus) (P62483 whole entry, looked up): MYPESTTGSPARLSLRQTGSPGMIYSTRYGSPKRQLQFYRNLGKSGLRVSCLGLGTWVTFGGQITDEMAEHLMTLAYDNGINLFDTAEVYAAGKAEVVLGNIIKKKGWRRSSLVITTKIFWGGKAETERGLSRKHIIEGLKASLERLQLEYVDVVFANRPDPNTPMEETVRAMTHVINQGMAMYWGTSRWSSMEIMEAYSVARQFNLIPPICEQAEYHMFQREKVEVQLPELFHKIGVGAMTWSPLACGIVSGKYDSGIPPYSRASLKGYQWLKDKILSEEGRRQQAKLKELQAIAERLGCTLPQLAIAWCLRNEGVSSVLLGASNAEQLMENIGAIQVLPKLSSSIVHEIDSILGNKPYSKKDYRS

`Cc1cc(Cl)ccc1OCCCC(=O)N1CCOCC1`: in assay [1], the cell count came to 571. The inhibition (as a rule, the drop in the measured response relative to a control, in per cent) was -1.5% (inactive) in assay [1], -29.2% (inactive) in assay [3], -29.3% (inactive) in assay [7] and -72.8% (inactive) in assay [8]. In addition, the inhibition of aggregation in assay [2] is -0.1% (inactive). In addition, the nuclei count in assay [2] amounted to 94.9%; in assay [3], 112%. The results for the fluorescence slope in assay [4] and in assay [6] were -0.503 (inactive) and 0.00464 (inactive), respectively. Besides, the NADPH fluorescence slope in assay [5] is -0.000205 (inactive).

Consider `CC(O)c1nc2ccccc2n1C1CCCCC1` (configuration not stated), for which the cell count in assay [1] was determined as 631. The inhibition is -19.6% (inactive) in assay [1], -16.4% (inactive) in assay [3], 20.2% (inactive) in assay [7] and 24.7% (inactive) in assay [8]. In addition, the inhibition of aggregation in assay [2] was -4.7% (inactive). Besides, the nuclei count in assay [2] was 99.7%; in assay [3], 111%. Moreover, the fluorescence slope was -0.585 (inactive) in assay [4] and 0.00511 (inactive) in assay [6]. In assay [5], the NADPH fluorescence slope is 4.8e-06 (inactive).

`ON=C1/C(=N\O)CC2(C/C1=N/O)OCCO2`: in assay [1], the cell count stood at 408. The inhibition is 2.2% (inactive) in assay [1], 7.1% (inactive) in assay [3], 17% (inactive) in assay [7] and 4.87% (inactive) in assay [8]. Also, the inhibition of aggregation in assay [2] was 22.4% (inactive). The figures for the nuclei count in assay [2] and in assay [3] were 69.5% and 89.7%, respectively. The fluorescence slope is -0.532 (inactive) in assay [4] and 0.00423 (inactive) in assay [6]. For the same compound, in assay [5], the NADPH fluorescence slope is -3.5e-05 (inactive).

In the case of `Cc1nn(Cc2ccccc2)c(C)c1NC(=O)CCC(=O)O`, the cell count in assay [1] amounted to 667. In addition, the inhibition in assay [1] is 23.6% (active); in assay [3], 17.9% (inactive); in assay [7], -5.04% (inactive); in assay [8], -12.9% (inactive). In addition, the inhibition of aggregation in assay [2] is -6.6% (inactive). The nuclei count in assay [2] stood at 112%; in assay [3] it was 105%. Further, the values for the fluorescence slope in assay [4] and in assay [6] were -0.49 (inactive) and 0.00488 (inactive), respectively. For the same compound, the NADPH fluorescence slope in assay [5] was 1.1e-05 (inactive).

In the case of `CC(Sc1nnnn1-c1ccccc1)C(=O)Nc1ccc(Cl)cn1` (configuration not stated), in assay [1], the cell count was 570. The inhibition was -12.8% (inactive) in assay [1], -139% (inactive) in assay [3], 16% (inactive) in assay [7] and 19.9% (inactive) in assay [8]. In addition, the inhibition of aggregation in assay [2] is -5.6% (inactive). Further, the results for the nuclei count in assay [2] and in assay [3] were 108% and 131%, respectively. The fluorescence slope is -0.426 (inactive) in assay [4] and 0.00566 (inactive) in assay [6]. In assay [5], the NADPH fluorescence slope is 2.6e-05 (inactive).

Take `Cn1c(=O)n(C)c2cc(NC(=O)C(F)(F)F)ccc21`: the cell count in assay [1] is 231. Besides, the inhibition in assay [1] was -14.4% (inactive); in assay [3] it was -10.9% (inactive); in assay [7], 5.97% (inactive); in assay [8], 17.7% (inactive). In addition, in assay [2], the inhibition of aggregation is 34.3% (active). Further, the nuclei count in assay [2] amounted to 96.5%; in assay [3] it was 103%. Also, the fluorescence slope is -0.449 (inactive) in assay [4] and 0.00534 (inactive) in assay [6]. Besides, the NADPH fluorescence slope in assay [5] was -3.6e-06 (inactive).

Regarding `O=C(CN1C(=O)COc2ccccc21)NCCN1CCc2ccccc2C1`, the cell count in assay [1] came to 681. For the same compound, the inhibition is 7.3% (inactive) in assay [1], -2.1% (inactive) in assay [3], 12.1% (inactive) in assay [7] and 26.1% (inactive) in assay [8]. Besides, in assay [2], the inhibition of aggregation is 30.2% (inactive). The nuclei count in assay [2] worked out at 95%; in assay [3], 92.7%. In addition, the fluorescence slope in assay [4] is -0.573 (inactive); in assay [6], 0.00634 (inactive). In assay [5], the NADPH fluorescence slope is -5.4e-05 (inactive).
